Assay outcomes (PubChem)
APP 5'UTR act: activates APP 5'UTR luciferase reporter | SH-SY5Y APP 5'UTR luciferase reporter, luminescence; zero percent = DMSO vehicle wells | activation, % at 2 µM | actives 1% (n = 190,000) | AID 1276;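 active = activation above a set limit, based on mean plus 3 SD of controls, cut at about 140% in these data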
STAT3 inh: STAT3 signaling inhibition | actives 0.89% (n = 190,000) | AID 862 | U3A cells, IL-6 STAT3-luciferase reporter, luminescence; host cell line lacks STAT1 | inhibition, % at 5.5 µM;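 active = inhibition above the mean inhibition across all screened compounds plus 3 SD, cut at about 44% in these data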;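 also: 0% = DMSO only wells and 100% = 100 µM nifuroxazide control wells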
NF-kB expr up: compounds increasing NF-kB expression in human neuronal cells. NF-kB reporter expression; stronger effect = higher value. actives 1.6% (n = 190,000). fold change at 12.5 µM; in the data active = fold change above about 3.3
STAT3 activator: activators of IL-6 induced STAT3 signaling. U3A cells, IL-6 STAT3-luciferase reporter, luminescence; 100% = signal with IL-6 EC80 alone. activation (% of control), % at 5.6 µM. actives 0.91% (n = 190,000). AID 871;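 active = activation above the screen-wide mean of compound activation plus 3 SD, cut at about 130% in these data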;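 also: 0% = background luminescence of wells with medium and substrate only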
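System – human U3A cells carrying STAT3-luciferase construct · Probe or stimulus – Interleukin-6, 33 ng/mL · Schedule – compound 1 h, then IL-6 6 h at 37 °C · Signal – luminescence from STAT3-driven luciferase reporter · Evaluation – percent of IL-6-only median luminescence · Benchmarks – IL-6-only high control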
STAT1 act: increases IFN-gamma driven STAT1 reporter signal | NIH 3T3 STAT1-luciferase reporter, luminescence; 100% = IFN-gamma alone, no compound | activation (% of control), % at 5.5 µM | actives 2.6% (n = 200,000) | AID 932;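 active = activation above the screen-wide mean activation plus 3 SD, cut at about 130% in these data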;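 also: raw ratio to IFN-gamma control signal so 100% means no change and 0% no light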
STAT1 inh: STAT1 signaling inhibition. NIH 3T3 STAT1-luciferase reporter, IFN-gamma, luminescence. inhibition, % at 5.5 µM. actives 0.35% (n = 200,000). AID 920;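 active = inhibition above a set limit, the mean inhibition across all tested compounds plus 3 SD, cut at about 34% in these data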;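 also: 0% = IFN-gamma with DMSO and 100% = IFN-gamma with 300 µM nifuroxazide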
* = called active by the depositor; nt = no result shown. Only some compounds are listed: those with a hit (about 4.9% of all), similar ones and a draw of the others.

SMILES	APP 5'UTR act	STAT3 inh	NF-kB expr up	STAT3 activator	STAT1 act	STAT1 inh
N#Cc1ccc(Cl)cc1NC(=O)COC(=O)c1ccc(S(=O)(=O)N2CCCC2)cc1	7	-43	1.2	134*	90	11
Cc1ccc(CSc2ccc(C(=O)N3CCOCC3)cc2[N+](=O)[O-])cc1	-2	7	1.1	101	96	4
CC(C)c1ccc(Nc2nc(CC(=O)O)cs2)cc1	242*	22	7.2*	83	115	-17
CC(C)=C(NC(=O)c1ccccc1)C(=O)Nc1cccc(C(=O)O)c1	23	6	1.1	98	98	0
CCc1ccc(NC(=S)NC(=O)CC(C)C)cc1	61	-13	2.2	113	129*	-32
CC(=C/c1ccc(C(C)C)cc1)/C=N/NC(=O)CSc1ccccn1	51	-40	0.84	134*	149*	-55
Cn1c(=N)n(CC(=O)c2ccc(Br)s2)c2ccccc21	197*	-69	3.1	167*	146*	-50
O=C(NC1=NCCS1)c1ccc(Br)s1	117	0	3.1	105	138*	-41
N#CC(C#N)=Cc1cccn1-c1ccc(S(N)(=O)=O)cc1	-1	9	1.4	97	85	16
N/C(=N\c1nc2c(c(=O)[nH]1)CCCC2)Nc1ccccc1Sc1ccccc1	-6	12	1.5	91	96	2
Cc1cccnc1Nc1nc(-c2ccc(O)c(O)c2)cs1	39	14	3.6*	88	130*	-32
N/C(=N\OC(=O)c1ccccc1)c1ccccn1	150*	72*	0.99	41	33	71*
O=[N+]([O-])c1ccccc1N/N=C/c1c[nH]c2ccccc12	173*	-118	4.2*	203*	151*	-57
CC1CN/C(=C\C(=O)c2ccccc2)C(=O)N1 (configuration not stated)	52	7	2.9	97	138*	-42
O=C(c1ccccc1)N1CCSc2sccc2C1=O	-28	50*	1.3	61	64	37*
Cc1ccccc1NC(=S)NC12CN3CN(CN(C3)C1)C2	8	27	1.6	85	94	6
COCCn1c(C)cc(C(=O)COC(=O)CNC(=O)c2ccccc2)c1C	-7	26	1	78	96	4
CC(=O)/C(=N/Nc1cccc(C)c1)N1CCOCC1	-23	0	1	100	97	3
O=C(c1ccccc1)N1CCC(c2nc3c(nnn3Cc3ccco3)c(=O)[nH]2)CC1	-4	0	2.7	107	100	0
Cc1ncoc1C(=O)N1CCc2c([nH]c3ccccc23)C1c1ccccc1F (configuration not stated)	-8	-33	1.3	130	91	8
COc1cc(C2Nc3ccccc3C(=O)N2c2ccc3c(c2)OCCO3)ccc1OCC(C)C (configuration not stated)	107	5	1.1	96	132*	-35
O=C(CNCc1ccc(F)cc1)Nc1ccccc1[N+](=O)[O-]	-10	-1	0.96	106	111	-12
COc1ccc(OC)c(C(=O)Cn2c3[n+](c4ccc(C(F)(F)F)cc42)CCCCC3)c1	11	7	0.94	98	103	-5
CC(=O)Oc1ccc2c(c1)cc(C)n2C	9	-2	0.76	104	98	2
Cc1cccc(N=c2oc3cc(O)ccc3cc2C(N)=O)c1	-11	6	1.9	99	130*	-33
SMILES	APP 5'UTR act	STAT3 inh	NF-kB expr up	STAT3 activator	STAT1 act	STAT1 inh
CC1CN(C(=O)c2ccc(COc3ccc(C(C)C)cc3)o2)CC(C)O1 (configuration not stated)	22	-28	1.8	133*	129*	-33
C#CCSc1nnc(-c2ccc(OC)cc2)o1	35	14	3	89	134*	-38
CCn1ccc(C(=O)Nc2ccc(N(C)C(C)=O)cc2)n1	25	-3	1.9	106	104	-4
COCC(C)n1c(SCC(=O)NNC(=O)c2ccc(F)cc2)nc2ccccc2c1=O (configuration not stated)	-10	-4	0.93	102	103	-3
Cc1cc(C(=O)COC(=O)C(C)NC(N)=O)c(C)n1Cc1ccco1 (configuration not stated)	9	2	1.6	98	106	-7
COc1ccc(-c2nc3nc(N)nn3cc2C)cc1F	-4	-2	1.1	107	105	-8
CCOC(=O)CNC(=O)CSc1nnc(NC(=O)c2ccc(C)cc2)s1	37	72*	2.8	39	44	59*
COc1cc(C2C(C#N)=C(N)OC3=C2C(=O)CCC3)c([N+](=O)[O-])cc1OC (configuration not stated)	-7	10	0.96	98	99	1
COc1cccc(C(=O)c2c[nH]c(C(=O)NCCCN3CCOCC3)c2)c1	-7	7	1.3	99	86	13
CCCNC(=O)C(C)n1c2ccccc2c2nc(=O)cc(C)n21 (configuration not stated)	3	9	1	100	96	5
O=C(NC(=S)Nc1ccc2c(c1)OCCO2)c1ccccc1F	159*	8	7.4*	98	149*	-58
CCOC(=O)c1sc2nc3c(cc2c1N)COC(C)(C)C3	117	2	5.9*	102	136*	-39
Oc1ccc(-c2csc(-c3c[nH]c4ccccc34)n2)c(O)c1	107	-60	4.2*	158*	144*	-49
CCOCC(=O)Nc1cc(Cl)c(OC)cc1OC	7	20	1.2	85	105	-8
C/C(NC(=O)c1ccccc1)=C1/C(=O)CC2C1C2(C)C (configuration not stated)	68	2	2.1	102	130*	-33
N/C(=N\OC(=O)c1cccc(Br)c1)c1ccc(Br)cc1	-5	-18	0.98	124	98	2
N/C(=N\OC(=O)c1cccc([N+](=O)[O-])c1)c1cccnc1	-10	2	1.5	100	122	-25
CC1(C(=O)OCC(=O)c2c[nH]c3ccccc23)CC1(Cl)Cl (configuration not stated)	145*	-20	2.3	115	138*	-41
O=C(CSCc1ccco1)c1cccs1	170*	2	1.9	104	124	-27
O=C(COC(=O)c1c(Cl)ccc(Cl)c1Cl)NC(=O)NCc1ccccc1	1	0	1.4	102	108	-9
CCCN(CC1CC1)C(=O)CCc1nnc(C(OC)c2ccccc2)o1 (configuration not stated)	3	-2	1.5	106	103	-5
CC(C)C(NC(=O)OCc1ccccc1)C(=O)N1CCOCCOCCOCC1 (configuration not stated)	-14	5	1	98	91	9
O=C(OCC(=O)N1CCCC1)c1ccc(S(=O)(=O)Nc2ccccc2)cc1	16	1	1	101	101	0
Cc1nc(N)sc1N=Nc1ccc(F)cc1	60	5	1.2	102	136*	-40
CCn1c(C(=O)OC)cc2c1ccn2-c1ccc(F)cc1	80	10	2.8	95	144*	-48
O=C(N/N=C/C(Br)=C\c1ccccc1)c1n[nH]c2c1CCC2	-96	-50	8.3*	142*	129*	-32
